ChEMBL document CHEMBL4364345, “Synthesis and evaluation of 1,3,4-oxadiazole derivatives for development as broad-spectrum antibiotics” (Bioorg Med Chem, 2019)
≈ marks a conversion by molar mass, not a printed value. Calls of active or inactive are those of the source.

Experiments:
Kocuria rhizophila = assay: Antimicrobial activity against Kocuria rhizophila clinical isolate at 50 ug/disk incubated for 20 +/- 4 hrs by agar disk diffusion method; type: functional; conditions: read-out: DIZ
Outline: (§1)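 Agar disk diffusion on Mueller-Hinton agar swab-seeded from a 0.5 McFarland inoculum (about 10^8 CFU/ml). Cellulose discs got 50 μg compound (10 μl of 5 g/L in DMSO); a 10 μL DMSO disc was the control. Incubated aerobically at 35 ± 2 °C for 20 ± 4 h, then growth-inhibition diameters measured.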

Staphylococcus aureus [1] = assay: Antimicrobial activity against Staphylococcus aureus clinical isolate at 50 ug/disk incubated for 20 +/- 4 hrs by agar disk diffusion method; type: functional; conditions: read-out: DIZ; outline: as §1
Staphylococcus aureus [2] = assay: Antimicrobial activity against Staphylococcus aureus ATCC 29213 at 50 ug/disk incubated for 20 +/- 4 hrs by agar disk diffusion method; type: functional; conditions: read-out: DIZ; outline: as §1
Streptococcus pyogenes [3] = assay: Antimicrobial activity against Streptococcus pyogenes clinical isolate at 50 ug/disk incubated for 20 +/- 4 hrs by agar disk diffusion method; type: functional; conditions: read-out: DIZ
Outline: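 Plates of MH + 5% horse blood were swabbed with a 0.5 McFarland inoculum and received discs with 50 μg compound (from 5 g/L in DMSO) plus a 10 μL DMSO control disc. Incubation at 35 ± 2 °C aerobically with 5% CO2 for 20 ± 4 h, then zone diameters measured.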

Bacillus subtilis = assay: Antimicrobial activity against Bacillus subtilis clinical isolate at 50 ug/disk incubated for 20 +/- 4 hrs by agar disk diffusion method; type: functional; conditions: read-out: DIZ; outline: as §1
Enterococcus faecium [4] = assay: Antimicrobial activity against Enterococcus faecium AUS0004 at 50 ug/disk incubated for 20 +/- 4 hrs by agar disk diffusion method; type: functional; conditions: read-out: DIZ; outline: as §1
Enterococcus faecium [5] = assay: Antimicrobial activity against Enterococcus faecium HM1070 at 50 ug/disk incubated for 20 +/- 4 hrs by agar disk diffusion method; type: functional; conditions: read-out: DIZ; outline: as §1
Listeria monocytogenes [6] = assay: Antimicrobial activity against Listeria monocytogenes clinical isolate at 50 ug/disk incubated for 20 +/- 4 hrs by agar disk diffusion method; type: functional; conditions: read-out: DIZ
Outline: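 Disk diffusion on MH agar with 5% horse blood, seeded by swab from a 0.5 McFarland suspension. Discs held 50 μg compound from a 5 g/L DMSO solution, with a DMSO-only control disc. Aerobic incubation at 35 ± 2 °C for 20 ± 4 h; inhibition zone diameter read.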

Escherichia coli [7] = assay: Antimicrobial activity against Escherichia coli clinical isolate at 50 ug/disk incubated for 20 +/- 4 hrs by agar disk diffusion method; type: functional; conditions: read-out: DIZ; outline: as §1
Proteus mirabilis = assay: Antimicrobial activity against Proteus mirabilis clinical isolate at 50 ug/disk incubated for 20 +/- 4 hrs by agar disk diffusion method; type: functional; conditions: read-out: DIZ; outline: as §1
Pseudomonas aeruginosa = assay: Antimicrobial activity against Pseudomonas aeruginosa clinical isolate at 50 ug/disk incubated for 20 +/- 4 hrs by agar disk diffusion method; type: functional; conditions: read-out: DIZ; outline: as §1
[8] = test system: Mycobacteroides abscessus; assay: Antimicrobial activity against Mycobacterium abscessus clinical isolate at 50 ug/disk incubated for 4 days by agar disk diffusion method; type: functional; conditions: 96 h, read-out: DIZ
Outline: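 On MH agar with 5% horse blood, a 0.5 McFarland inoculum was swabbed and discs with 50 μg compound (from 5 g/L in DMSO) were laid down, alongside a DMSO control disc. Incubation was humid and aerobic at 35 ± 2 °C for 4 days, then growth-inhibition diameters were measured.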

Streptococcus pyogenes [9] = assay: Antimicrobial activity against Streptococcus pyogenes clinical isolate by broth microdilution method; type: functional
Outline: (§2)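 MICs were set by broth microdilution following EUCAST guidelines, from three independent experiments reported as values or ranges. MICs were measured only where disk-diffusion inhibition diameters were 9 mm or more.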

Enterococcus faecalis [10] = assay: Antimicrobial activity against Enterococcus faecalis ATCC 29212 by broth microdilution method; type: functional; outline: as §2
Enterococcus faecium [11] = assay: Antimicrobial activity against Enterococcus faecium AUS0004 by broth microdilution method; type: functional; outline: as §2
Listeria monocytogenes [12] = assay: Antimicrobial activity against Listeria monocytogenes clinical isolate by broth microdilution method; type: functional; outline: as §2
Bacteroides fragilis = assay: Antimicrobial activity against Bacteroides fragilis ATCC 25285 by broth microdilution method; type: functional; outline: as §2
[13] = test system: Mycobacteroides abscessus; assay: Antimicrobial activity against Mycobacterium abscessus clinical isolate by broth microdilution method; type: functional; outline: as §2
[14] = test system: Mycolicibacterium fortuitum; assay: Antimicrobial activity against Mycobacterium fortuitum clinical isolate by broth microdilution method; type: functional; outline: as §2
Caco-2 = assay: Cytotoxicity against human Caco2 cells assessed as decrease in cell viability in MTT assay; type: cell-based
Outline: (§3)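 Cell viability was measured by MTT on a robotic screening platform. Residual viability was expressed as a percentage of the mean viable cells in DMSO-treated controls. Under 25-30% viability was considered cytotoxic, and IC50 values were derived.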

MDA-MB-231 = assay: Cytotoxicity against human MDA-MB-231 cells assessed as decrease in cell viability in MTT assay; type: cell-based; outline: as §3
Escherichia coli [15] = assay: Antimicrobial activity against Escherichia coli BW25113 at 10 mM/disk incubated for 20 +/- 4 hrs by agar disk diffusion method; type: functional; conditions: read-out: DIZ
Escherichia coli [16] = assay: Antimicrobial activity against Escherichia coli BW25113 by broth microdilution method; type: functional
Outline: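 MIC by broth microdilution per EUCAST guidelines, in E. coli BW25113 and its previously described deletion derivative.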

Escherichia coli [17] = assay: Antimicrobial activity against TolC deficient Escherichia coli BW25113 by agar disk diffusion method; type: functional
Escherichia coli [18] = assay: Antimicrobial activity against arfA-arfB TolC deficient Escherichia coli BW25113 by agar disk diffusion method; type: functional
Escherichia coli [19] = assay: Antimicrobial activity against clpP-TolC deficient Escherichia coli BW25113 by agar disk diffusion method; type: functional
Escherichia coli [20] = assay: Antimicrobial activity against ssrA-TolC deficient Escherichia coli BW25113 by agar disk diffusion method; type: functional
Escherichia coli [21] = assay: Bactericidal activity against TolC deficient Escherichia coli BW25113 by broth microdilution method; type: functional
Enterococcus faecalis [22] = assay: Synergistic antimicrobial activity against Enterococcus faecalis ATCC 29212 assessed as DIZ at 50 ug/disk incubated for 20 +/- 4 hrs in presence of streptomycin by agar disk diffusion method (reference value: 18 millimeter); type: functional; conditions: read-out: DIZ
Enterococcus faecalis [23] = assay: Synergistic antimicrobial activity against Enterococcus faecalis ATCC 29212 assessed as DIZ at 50 ug/disk incubated for 20 +/- 4 hrs in presence of gentamicin by agar disk diffusion method (reference value: 13 millimeter); type: functional; conditions: read-out: DIZ
Enterococcus faecium [24] = assay: Synergistic antimicrobial activity against Enterococcus faecium AUS0004 assessed as DIZ at 50 ug/disk incubated for 20 +/- 4 hrs in presence of imipenem by agar disk diffusion method (reference value: 6 millimeter); type: functional; conditions: read-out: DIZ
Enterococcus faecium [25] = assay: Synergistic antimicrobial activity against Enterococcus faecium AUS0004 assessed as DIZ at 50 ug/disk incubated for 20 +/- 4 hrs in presence of erythromycin by agar disk diffusion method (reference value: 6 millimeter); type: functional; conditions: read-out: DIZ
Listeria monocytogenes [26] = assay: Synergistic antimicrobial activity against Listeria monocytogenes clinical isolate assessed as DIZ at 50 ug/disk incubated for 20 +/- 4 hrs in presence of moxalactam by agar disk diffusion method (reference value: 13 millimeter); type: functional; conditions: read-out: DIZ
Listeria monocytogenes [27] = assay: Synergistic antimicrobial activity against Listeria monocytogenes clinical isolate assessed as DIZ at 50 ug/disk incubated for 20 +/- 4 hrs in presence of fosfomycin by agar disk diffusion method (reference value: 6 millimeter); type: functional; conditions: read-out: DIZ
Listeria monocytogenes [28] = assay: Synergistic antimicrobial activity against Listeria monocytogenes clinical isolate assessed as DIZ at 50 ug/disk incubated for 20 +/- 4 hrs in presence of ofloxacin by agar disk diffusion method (reference value: 19 millimeter); type: functional; conditions: read-out: DIZ

| Compound | zone of inhibition at 50 µg/disc (Kocuria rhizophila) | zone of inhibition at 50 µg/disc (Staphylococcus aureus [1]) | zone of inhibition at 50 µg/disc (Staphylococcus aureus [2]) | zone of inhibition at 50 µg/disc (Streptococcus pyogenes [3]) | zone of inhibition at 50 µg/disc (Bacillus subtilis) | zone of inhibition at 50 µg/disc (Enterococcus faecium [4]) | zone of inhibition at 50 µg/disc (Enterococcus faecium [5]) | zone of inhibition at 50 µg/disc (Listeria monocytogenes [6]) | zone of inhibition at 50 µg/disc (Escherichia coli [7]) | zone of inhibition at 50 µg/disc (Proteus mirabilis) | zone of inhibition at 50 µg/disc (Pseudomonas aeruginosa) | zone of inhibition at 50 µg/disc [8] | MIC (Streptococcus pyogenes [9]) | MIC (Enterococcus faecalis [10]) | MIC (Enterococcus faecium [11]) | MIC (Listeria monocytogenes [12]) | MIC (Bacteroides fragilis) | MIC [13] | MIC [14] | IC50 (Caco-2) | further results |
| --- | --- | --- | --- | --- | --- | --- | --- | --- | --- | --- | --- | --- | --- | --- | --- | --- | --- | --- | --- | --- | --- |
| O=C(Nc1nnc(-c2ccc(F)cc2)o1)c1ccc(Cl)cc1 | 11 mm | 17 mm | 12 mm | 6 mm | 12 mm | 6 mm | 8 mm | 13 mm | 6 mm | 6 mm | 6 mm | 6 mm | 32 to 64 µg/mL (≈ 101 to 201 µM) | 16 µg/mL (≈ 50.4 µM) | 16 µg/mL (≈ 50.4 µM) | 4 µg/mL (≈ 12.6 µM) | 2 to 4 µg/mL (≈ 6.3 to 12.6 µM) | 64 µg/mL (≈ 201 µM) | 32 µg/mL (≈ 101 µM) | 14 µM | IC50 (MDA-MB-231): 25 µM; zone of inhibition at 10000 µM (Escherichia coli [15]): 6 mm; MIC (Escherichia coli [16]): > 128 µM; diameter of the inhibition zone (DIZ) (Escherichia coli [17]): 13 mm; diameter of the inhibition zone (DIZ) (Escherichia coli [18]): 12.3 mm; diameter of the inhibition zone (DIZ) (Escherichia coli [19]): 14.3 mm; diameter of the inhibition zone (DIZ) (Escherichia coli [20]): 13 mm; MBC (Escherichia coli [21]): > 32 µM |
| O=C(Nc1ncc(-c2ccc(F)cc2)o1)c1ccc(Cl)cc1 | 18 mm | 20 mm | 16 mm | 6 mm | 15 mm | 12 mm | 13 mm | 17 mm | 6 mm | 6 mm | 6 mm | 7 mm | 32 to 64 µg/mL (≈ 101 to 202 µM) | 2 to 16 µg/mL (≈ 6.31 to 50.5 µM) | 1 to 4 µg/mL (≈ 3.16 to 12.6 µM) | 32 to 64 µg/mL (≈ 101 to 202 µM) | inactive | inactive | 32 to 64 µg/mL (≈ 101 to 202 µM) | 3 µM | zone of inhibition at 50 µg/disc (Enterococcus faecalis [22]): 19 mm; zone of inhibition at 50 µg/disc (Enterococcus faecalis [23]): 16 mm; zone of inhibition at 50 µg/disc (Enterococcus faecium [24]): 13 mm; zone of inhibition at 50 µg/disc (Enterococcus faecium [25]): 12 mm; zone of inhibition at 50 µg/disc (Listeria monocytogenes [26]): 17 mm; zone of inhibition at 50 µg/disc (Listeria monocytogenes [27]): 15 mm; zone of inhibition at 50 µg/disc (Listeria monocytogenes [28]): 15 mm; IC50 (MDA-MB-231): 5 µM; zone of inhibition at 10000 µM (Escherichia coli [15]): 6 mm; MIC (Escherichia coli [16]): > 128 µM; diameter of the inhibition zone (DIZ) (Escherichia coli [17]): 11.33 mm; diameter of the inhibition zone (DIZ) (Escherichia coli [18]): 14 mm; diameter of the inhibition zone (DIZ) (Escherichia coli [19]): 13.3 mm; diameter of the inhibition zone (DIZ) (Escherichia coli [20]): 13 mm |
